Measurements collected from several papers.
Each line is one published result; the experiments were not run side by side.
Target: Activated CDC42 kinase 1 (TNK2, Homo sapiens, UniProt Q07912)

O=S1(=O)N=C(NCc2ccc(OC(F)(F)F)cc2)Nc2cc(Cl)ccc21  inhibition (binding, competition with immobilised ligand; 10 µM): > 90%
CO[C@@H](C)c1c(Nc2ccc([C@H](N(C)C(=O)C3CCS(=O)(=O)CC3)C(F)(F)F)cc2)cnc2cc(Cl)nn12  remaining binding (cell-free assay, competition with immobilised ligand; 1 µM): 100%
CCCOc1ccc(OC)c(F)c1C(=O)c1ccc(C(=O)N[C@@H]2CNC[C@H]2NC(=O)c2ccc3[nH]ncc3c2)cc1  remaining activity (enzyme activity, inhibitor; 10 µM): 92%
O=C(N1CCS(=O)(=O)CC1)N1C[C@H](c2ccc(OC(F)(F)F)cc2)C[C@H](c2nc(C3CC3)no2)C1  remaining binding (cell-free assay, competition with immobilised ligand; 1 µM): 97%
N#CCCc1ccc2c(c1)-c1[nH]c3ccc([N+](=O)[O-])cc3c1CC(=O)N2  remaining signal (cell-free assay; 0.5 µM): 75.4%
c1ccc(CNc2nc(N3CCOc4ccccc43)nc3c2CCCC3)cc1  inhibition (target engagement in cells, inhibitor, chemoproteomics; 20 mM): -11.3%
Cc1cc(NC(=O)c2cccc3cc(-c4cccc5[nH]nc(N)c45)ccc23)ccc1F  activity vs control (enzyme activity, inhibitor; 0.1 µM): 107%
Cc1sc(C(=O)NC2COC2)cc1-n1cc(NC(=O)Nc2c(F)cccc2Cl)cn1  remaining activity (enzyme activity, inhibitor; 10 µM): 106%
O=C(O)c1cc(-c2ccc(C3CCNCC3)cc2)c2ccc(-c3ccc(C(F)(F)F)cc3)cc2c1  remaining binding (cell-free assay, competition with immobilised ligand; 1 µM): 100%
O=C(Nc1cnn(-c2csc(C(=O)NC3COC3)c2)c1)Nc1ccccc1Cl  remaining activity (enzyme activity, inhibitor; 5 µM): 85.6%
N#CC1(c2ccccn2)CCN(Cc2cc(C(=O)N3CCCC3)c(=O)n3ccccc23)CC1  remaining binding (cell-free assay, competition with immobilised ligand; 1 µM): 85%
Cc1ccc(C(=O)Nc2ccc(CN3CCN(C)CC3)c(C(F)(F)F)c2)cc1C#Cc1cnc2cccnn12  remaining activity (enzyme activity, inhibitor; 23.5 nM): 100%
Cc1ccc(C(=O)NCc2ccsc2)cc1C#Cc1cn(C(C)C)c2ncnc(N)c12  activity vs control (enzyme activity, inhibitor; 1 µM): 19%
CC(C)(C)c1nc(-c2cccc(NS(=O)(=O)c3c(F)cccc3F)c2F)c(-c2ccnc(N)n2)s1  remaining activity (enzyme activity, inhibitor, radiometric; 1 µM): 29%
Cc1ccc(NC(=O)c2ccc(C)c(C(F)(F)F)c2)cc1C#Cc1nn(C2CCC(O)CC2)c2ncnc(N)c12 (centres unmarked)  remaining signal (cell-free assay; 10 µM): 4%
O=C1NC(=O)c2cc(Nc3ccc(F)cc3)c(Nc3ccc(F)cc3)cc21  remaining signal (cell-free assay; 0.5 µM): 93.2%
CN(C)CC#Cc1ccc(OCCCc2sc(N3CCc4cccc(C(=O)Nc5nc6ccccc6s5)c4C3)nc2C(=O)O)c(F)c1  remaining binding (cell-free assay, competition with immobilised ligand; 1 µM): 100%
